According to ChEMBL document CHEMBL1221230, “Inhibition of eukaryotic translation elongation by cycloheximide and lactimidomycin” (Nat Chem Biol, 2010):
The source made the active and inactive calls. The rule behind the calls is not given here.

Columns and labels:
HCC1937 = assay: Anticancer activity against human HCC1937 cells after 24 hrs by [3H]thymidine incorporation assay; format: functional, cell-based
Saccharomyces cerevisiae [1] = assay: Fold resistance, ratio of IC50 for Saccharomyces cerevisiae BY724 expressing ribosomal protein cyh2 and harboring mutation in rpl28 to IC50 for Saccharomyces cerevisiae BY108; format: functional
In short: (§1)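 Four isogenic S. cerevisiae strain pairs, each differing only by presence or absence of cyh2, exposed to varying compound concentrations; growth read by optical density; IC50 derived per strain, resistance as ratio between paired strains.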

Saccharomyces cerevisiae [2] = assay: Antimicrobial activity against Saccharomyces cerevisiae BY108; format: functional, organism-based; in short: as §1
[3] = target: Elongation factor 2 (Homo sapiens) (UniProt P13639); assay: Inhibition of eEF2-mediated tRNA translocation assessed as decrease in tripeptide (Met-Phe-Phe) formation by TLC
Saccharomyces cerevisiae [4] = assay: Fold resistance, ratio of IC50 Saccharomyces cerevisiae J407alpha expressing ribosomal protein cyh2 and harboring mutation in rpl28 to IC50 for Saccharomyces cerevisiae J47alpha; format: functional; in short: as §1
HCC2218 = assay: Anticancer activity against human HCC2218 cells after 24 hrs by [3H]thymidine incorporation assay; format: functional, cell-based
HCC1395 = assay: Anticancer activity against human HCC1395 cells after 24 hrs by [3H]thymidine incorporation assay; format: functional, cell-based
HeLa [5] = assay: Inhibition of transcriptional activity in human HeLa cells assessed as [3H]uridine utilization after 2 hrs by scintillation counting; format: functional, cell-based
In short: (§2)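 HeLa cells incubated 2 h with varying compound concentrations plus [³⁵S]cysteine/methionine (translation) or [³H]uridine (transcription). Protein synthesis: scintillation counting of TCA-precipitated protein on PVDF membrane. Transcription: scintillation counting of nucleic acids bound to GF/C glass fibre filter.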

[6] = Effect on peptidyl transfer assessed as [35S]methionyl-puromycin formation by TLC
Oryctolagus cuniculus = organism: Oryctolagus cuniculus; assay: Inhibition of translational activity in rabbit reticulocyte assessed as occurrence of ribosomal arrest at start codon at 200 uM by toeprinting assay; format: functional
In short: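 Labelled rabbit β-globin mRNA incubated in rabbit reticulocyte lysate with inhibitor; mixture centrifuged through sucrose gradient, 80S fractions taken to isolate stalled ribosomes; primer extended by AMV reverse transcriptase toward stalled ribosome to map arrest site.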

HeLa [7] = assay: Antiproliferative activity against human HeLa cells assessed as incorporation of [3H]thymidine in nuclear DNA at 2.5 uM after 24 hrs by scintillation counting; format: functional, cell-based
In short: (§3)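 Each of three tumour cell lines incubated with compound at 2.5 μM for 24 h, then [³H]thymidine added to monitor DNA synthesis; initial proliferation screen.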

MCF-10A = assay: Anticancer activity against human MCF10A cells after 24 hrs by [3H]thymidine incorporation assay; format: functional, cell-based
[8] = Inhibition of elF4A-mediated renilla luciferase translational activity at 0.02 to 5 uM in presence of EMCV IRES element
[9] = Effect on polyribosome profiling assessed as accumulation of 80S ribosomes after 15 mins by scintillation spectroscopy; format: functional
In short: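 Capped [³²P]-labelled rabbit β-globin RNA incubated in rabbit reticulocyte lysate with compound for 15 min, then centrifuged through 10–35% sucrose gradient.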

HeLa [10] = assay: Inhibition of protein synthesis in human HeLa cells assessed as [35S]cysteine/methionine utilization after 2 hrs by scintillation spectroscopy; format: functional, cell-based; in short: as §2
HEK-293T [11] = assay: Effect on polyribosome profiling in human HEK293T cells assessed as depletion of polysomes at 50 uM after 30 mins by spectrophotometry; format: functional, cell-based
In short: (§4)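 HEK 293T cells treated 30 min with compound, then lysed; lysates centrifuged through 15–45% sucrose gradient to give polysome profiles.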

MDA-MB-231 [12] = assay: Antitumor activity against human MDA-MB-231 cells xenografted in nude mouse assessed as inhibition of tumor growth at 0.6 mg/kg, sc qd for 1 month administered post tumor implantation; format: functional, organism-based; parameters: dose 0.6 mg/kg
In short: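 Two million MDA-MB-231 cells injected subcutaneously into female nude mice; once tumours palpable, compound 0.6 mg/kg or solvent given daily for one month; tumour growth followed.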

MCF7 = assay: Anticancer activity against human MCF7 cells after 24 hrs by [3H]thymidine incorporation assay; format: functional, cell-based
[13] = Inhibition of [32P]deacetylated phe-tRNA binding to 60S ribosome E-site by footprinting assay
Saccharomyces cerevisiae [14] = assay: Antimicrobial activity against Saccharomyces cerevisiae JB503; format: functional, organism-based; in short: as §1
MDA-MB-231 [15] = assay: Antiproliferative activity against human MDA-MB-231 cells assessed as incorporation of [3H]thymidine in nuclear DNA at 2.5 uM after 24 hrs by scintillation counting; format: functional, cell-based; in short: as §3
Saccharomyces cerevisiae [16] = assay: Antimicrobial activity against Saccharomyces cerevisiae BY740 expressing ribosomal protein cyh2 and harboring mutation in rpl28; format: functional, organism-based; in short: as §1
[17] = Binding affinity to 60S ribosome E-site by footprinting assay
In short: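 DMS footprinting of salt-washed 80S ribosomes preincubated 5 min at room temperature with compound, DMS then 5 min at 37°C; rRNA primer extension with AMV reverse transcriptase and [α-³²P]TTP, sequencing gel. For K_D, 300 μl volume at 50 or 100 nM ribosomes titrated with increasing compound.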

[18] = target: Elongation factor 2 (Homo sapiens) (UniProt P13639); assay: Inhibition of eEF2-mediated tRNA translocation assessed as inhibition of polyphenylalanine synthesis at 200 uM after 10 mins by scintillation counting
Hs-578T = assay: Anticancer activity against human Hs 578T cells after 24 hrs by [3H]thymidine incorporation assay; format: functional, cell-based
HEK-293T [19] = assay: Effect on polyribosome profiling in human HEK293T cells assessed as accumulation of 80S ribosomes at 50 uM after 30 mins by spectrophotometry; format: functional, cell-based; in short: as §4
Saccharomyces cerevisiae [20] = assay: Antimicrobial activity against Saccharomyces cerevisiae J407alpha expressing ribosomal protein cyh2 and harboring mutation in rpl28; format: functional, organism-based; in short: as §1
[21] = target: T1, Elongation factor 1-alpha 1 (Homo sapiens) (UniProt P68104); assay: Inhibition of eEF1A-mediated tRNA binding to ternary complex at 200 uM after 10 mins by filtration binding assay
T1 sequence (whole entry): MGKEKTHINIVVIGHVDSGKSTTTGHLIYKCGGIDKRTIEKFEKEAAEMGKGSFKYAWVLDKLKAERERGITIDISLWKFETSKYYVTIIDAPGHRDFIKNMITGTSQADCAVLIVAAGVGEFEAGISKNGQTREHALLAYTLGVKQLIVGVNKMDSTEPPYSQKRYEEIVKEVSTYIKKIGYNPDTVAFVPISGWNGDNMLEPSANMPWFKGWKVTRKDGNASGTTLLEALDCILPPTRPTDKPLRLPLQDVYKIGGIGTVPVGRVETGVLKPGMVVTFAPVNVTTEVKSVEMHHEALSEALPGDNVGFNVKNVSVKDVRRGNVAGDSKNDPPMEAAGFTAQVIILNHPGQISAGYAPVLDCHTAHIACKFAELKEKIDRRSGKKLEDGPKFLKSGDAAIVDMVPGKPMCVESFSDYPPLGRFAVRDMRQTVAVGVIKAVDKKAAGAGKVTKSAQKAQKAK
In short: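 Ribosomes (89 pmol) in 20 mM HEPES pH 7.4, 100 mM KCl, 10 mM MgCl₂, 1 mM DTT with 200 ng poly(U), 2.2 μg eEF1A, 150 μM GDPNP and 200 μM compound, before 10 pmol [¹⁴C]Phe-tRNA^Phe added; 10 min at 37°C; nitrocellulose filtration, scintillation counting.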

C/C(=C\[C@H](C)C(=O)C[C@H](O)CC1CC(=O)NC(=O)C1)[C@@H]1OC(=O)/C=C/CC/C=C/C=C\[C@@H]1C [LACTIMIDOMYCIN]
Activity (HCC1937): Active | Ratio IC50 (Saccharomyces cerevisiae [1]): 13.4 | IC50 (Saccharomyces cerevisiae [2]): 488 nM | inhibition [3]: Active | Ratio IC50 (Saccharomyces cerevisiae [4]): 241 | Activity (HCC2218): Active | Activity (HCC1395): Active | IC50 (HeLa [5]): > 10000 nM | Activity [6]: inactive | inhibition (Oryctolagus cuniculus): Active | Activity (HeLa [7]): inactive | Activity (MCF-10A): Active | inhibition [8]: Active | Activity [9]: Active | IC50 (HeLa [10]): 37.8 nM | inhibition (HeLa [10]): Dose-dependent effect | Activity (HEK-293T [11]): Active | Activity (MDA-MB-231 [12]): Active | Activity (MCF7): Active | inhibition [13]: Active | IC50 (Saccharomyces cerevisiae [14]): 58 nM | Activity (MDA-MB-231 [15]): inactive | IC50 (Saccharomyces cerevisiae [16]): 1210 nM | Activity [17]: Dose-dependent effect | Kd [17]: 500 nM | inhibition [18]: Active | Activity (Hs-578T): Active | Activity (HEK-293T [19]): Active | IC50 (Saccharomyces cerevisiae [20]): 1110 nM | inhibition [21]: inactive
